Test results published in ChEMBL document CHEMBL4725492, “Dioxane-Linked Amide Derivatives as Novel Bacterial Topoisomerase Inhibitors against Gram-Positive Staphylococcus aureus” (ACS Med Chem Lett, 2020).
Converted amounts (≈) assume the structure as drawn. One block for each compound: values may come before it. The source made the active and inactive calls. No cut-off for these calls is given here.

Assays:
[1] = Growth inhibition of human K/VP.5 cells incubated for 48 hrs by sulforhodamine B assay; assay type: functional
[2] = target: Topoisomerase IV (Staphylococcus aureus, UniProt P0C1S7+P0C1U9); test: (§1) Inhibition of Staphylococcus aureus topoisomerase-4 assessed as reduction in decatenation of kinetoplast DNA agarose gel electrophoresis method; assay type: protein-complex assay
[3] = system: Staphylococcus aureus; test: Antibacterial activity against Staphylococcus aureus 3527 by CLSI based agar dilution method; assay type: functional
[4] = target: T1, DNA gyrase (Staphylococcus aureus) (UniProt P0A0K8+P20831); test: Inhibition of Staphylococcus aureus DNA gyrase assessed as single-strand break at 20 uM using relaxed pBR322 as substrate by ethidium bromide-based gel electrophoresis; assay type: protein-complex assay
Outline: (§2)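 S. aureus gyrase-mediated DNA cleavage: compound was incubated with enzyme and DNA, and products were resolved on an ethidium-stained gel into negatively supercoiled, nicked (single-strand break) and linear (double-strand break) forms. Lane fluorescence was corrected for differential band emission. Percent of each form was calculated, and enzyme-only cleavage was subtracted. Concentrations spanned 0.1 nM–200 μM, with a 20 μM single-point screen. Results are mean ± SD or range.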

[5] = system: Staphylococcus aureus; test: Antibacterial activity against Staphylococcus aureus D83N by CLSI based agar dilution method; assay type: functional
[6] = system: Staphylococcus aureus; test: Antibacterial activity against Staphylococcus aureus ATCC 29213 by CLSI based agar dilution method; assay type: functional
[7] = target: Voltage-gated inwardly rectifying potassium channel KCNH2 (Homo sapiens, UniProt Q12809); test: Inhibition of human ERG; conditions: for INH: human
Voltage-gated inwardly rectifying potassium channel KCNH2, sequence (Q12809 whole entry): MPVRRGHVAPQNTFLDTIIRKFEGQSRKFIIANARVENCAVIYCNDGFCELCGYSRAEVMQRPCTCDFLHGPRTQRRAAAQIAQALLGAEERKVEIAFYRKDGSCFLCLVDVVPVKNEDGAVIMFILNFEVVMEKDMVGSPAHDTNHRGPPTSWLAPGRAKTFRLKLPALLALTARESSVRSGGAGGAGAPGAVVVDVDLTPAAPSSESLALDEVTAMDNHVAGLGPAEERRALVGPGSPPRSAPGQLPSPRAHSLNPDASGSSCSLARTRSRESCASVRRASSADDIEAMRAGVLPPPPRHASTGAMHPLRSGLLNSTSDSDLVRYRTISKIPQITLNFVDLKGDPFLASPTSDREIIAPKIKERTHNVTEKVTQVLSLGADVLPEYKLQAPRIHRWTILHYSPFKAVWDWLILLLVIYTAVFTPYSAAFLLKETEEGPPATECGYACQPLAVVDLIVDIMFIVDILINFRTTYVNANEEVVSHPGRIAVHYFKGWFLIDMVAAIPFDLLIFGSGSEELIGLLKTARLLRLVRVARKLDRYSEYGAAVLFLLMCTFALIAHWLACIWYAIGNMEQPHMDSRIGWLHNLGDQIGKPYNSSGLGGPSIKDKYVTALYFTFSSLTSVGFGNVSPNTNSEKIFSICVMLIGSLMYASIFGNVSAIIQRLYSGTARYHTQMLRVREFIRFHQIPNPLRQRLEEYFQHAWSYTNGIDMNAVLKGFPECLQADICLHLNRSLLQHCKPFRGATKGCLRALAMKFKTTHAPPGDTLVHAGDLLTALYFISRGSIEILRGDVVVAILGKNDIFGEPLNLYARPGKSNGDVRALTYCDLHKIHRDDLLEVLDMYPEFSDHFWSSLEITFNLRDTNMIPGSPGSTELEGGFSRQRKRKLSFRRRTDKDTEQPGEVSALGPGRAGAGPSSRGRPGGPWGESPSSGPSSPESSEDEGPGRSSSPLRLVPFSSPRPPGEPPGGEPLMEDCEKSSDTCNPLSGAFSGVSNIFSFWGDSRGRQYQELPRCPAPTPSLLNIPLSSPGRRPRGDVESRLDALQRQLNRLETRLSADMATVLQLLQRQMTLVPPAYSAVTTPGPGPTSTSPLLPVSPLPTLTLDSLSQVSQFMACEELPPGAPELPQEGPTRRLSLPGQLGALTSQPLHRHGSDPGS

[8] = target: DNA gyrase (Staphylococcus aureus, UniProt P0A0K8+P20831); test: Inhibition of Staphylococcus aureus DNA gyrase using relaxed pBR322 as substrate by gel electrophoresis; assay type: protein-complex assay
[9] = target: T1, DNA gyrase (Staphylococcus aureus); test: Inhibition of Staphylococcus aureus DNA gyrase assessed as double-strand break at 20 uM using relaxed pBR322 as substrate by ethidium bromide-based gel electrophoresis; assay type: protein-complex assay; outline: as §2
[10] = target: DNA topoisomerase 2-alpha (Homo sapiens, UniProt P11388); test: Inhibition of human topoisomerase 2alpha
DNA topoisomerase 2-alpha, sequence (P11388 whole entry): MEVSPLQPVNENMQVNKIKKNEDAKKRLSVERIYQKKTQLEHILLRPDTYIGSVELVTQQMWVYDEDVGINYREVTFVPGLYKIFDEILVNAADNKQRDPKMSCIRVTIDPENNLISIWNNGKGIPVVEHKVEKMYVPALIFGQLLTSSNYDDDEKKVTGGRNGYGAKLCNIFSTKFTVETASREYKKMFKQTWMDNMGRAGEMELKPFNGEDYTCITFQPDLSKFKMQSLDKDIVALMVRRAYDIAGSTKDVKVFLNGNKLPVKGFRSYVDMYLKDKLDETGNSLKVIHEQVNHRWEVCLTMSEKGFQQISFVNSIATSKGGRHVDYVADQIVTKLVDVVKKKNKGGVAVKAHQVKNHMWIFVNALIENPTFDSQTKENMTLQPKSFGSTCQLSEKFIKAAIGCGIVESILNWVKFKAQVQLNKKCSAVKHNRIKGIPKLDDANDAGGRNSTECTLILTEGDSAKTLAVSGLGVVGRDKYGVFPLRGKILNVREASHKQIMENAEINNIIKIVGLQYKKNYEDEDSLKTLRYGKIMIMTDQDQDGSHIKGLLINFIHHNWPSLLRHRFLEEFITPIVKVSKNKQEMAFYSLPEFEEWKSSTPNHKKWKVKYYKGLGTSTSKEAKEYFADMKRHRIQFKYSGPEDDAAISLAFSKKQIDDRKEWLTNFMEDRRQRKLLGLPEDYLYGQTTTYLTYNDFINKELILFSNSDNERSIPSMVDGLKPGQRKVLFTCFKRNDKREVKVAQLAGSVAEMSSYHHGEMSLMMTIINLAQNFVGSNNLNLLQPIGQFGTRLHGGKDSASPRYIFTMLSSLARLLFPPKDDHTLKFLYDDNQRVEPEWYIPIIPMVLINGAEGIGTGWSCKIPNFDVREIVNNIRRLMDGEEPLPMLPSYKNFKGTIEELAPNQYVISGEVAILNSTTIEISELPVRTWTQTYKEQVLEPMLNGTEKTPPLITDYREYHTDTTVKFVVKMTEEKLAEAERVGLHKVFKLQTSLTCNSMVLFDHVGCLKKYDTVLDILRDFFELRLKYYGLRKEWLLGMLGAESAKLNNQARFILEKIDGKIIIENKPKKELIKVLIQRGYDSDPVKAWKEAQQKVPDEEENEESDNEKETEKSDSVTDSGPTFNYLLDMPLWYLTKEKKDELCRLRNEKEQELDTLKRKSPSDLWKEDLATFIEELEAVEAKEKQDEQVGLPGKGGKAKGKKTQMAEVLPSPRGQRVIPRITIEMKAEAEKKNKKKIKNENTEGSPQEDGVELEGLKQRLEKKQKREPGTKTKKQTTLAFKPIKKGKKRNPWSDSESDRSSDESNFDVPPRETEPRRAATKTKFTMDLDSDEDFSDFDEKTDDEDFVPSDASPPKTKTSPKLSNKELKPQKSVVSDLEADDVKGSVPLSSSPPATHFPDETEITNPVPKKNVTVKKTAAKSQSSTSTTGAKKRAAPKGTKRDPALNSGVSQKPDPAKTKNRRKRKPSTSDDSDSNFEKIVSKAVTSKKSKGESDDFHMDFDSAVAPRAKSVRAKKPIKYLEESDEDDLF
Outline: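 Human topoisomerase IIα decatenation activity was tested at a single concentration of 100 μM and reported as percent inhibition.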

[11] = system: K562; test: Growth inhibition of human K562 cells incubated for 48 hrs by sulforhodamine B assay; assay type: functional
[12] = system: Staphylococcus aureus; test: Antibacterial activity against Staphylococcus aureus USA300 by CLSI based agar dilution method; assay type: functional
[13] = target: Topoisomerase IV (Staphylococcus aureus, UniProt P0C1U9+P0C1S7); test: as §1; assay type: protein-complex assay
[14] = target: T1, DNA gyrase (Staphylococcus aureus); test: Inhibition of Staphylococcus aureus DNA gyrase assessed as double-strand break at upto 100 uM using relaxed pBR322 as substrate by ethidium bromide-based gel electrophoresis; assay type: protein-complex assay; conditions: dose microM <=100; outline: as §2
[15] = target: T1, DNA gyrase (Staphylococcus aureus); test: Inhibition of Staphylococcus aureus DNA gyrase assessed as single-strand break using relaxed pBR322 as substrate by ethidium bromide-based gel electrophoresis; assay type: protein-complex assay; outline: as §2
[16] = target: T1, DNA gyrase (Staphylococcus aureus); test: Inhibition of Staphylococcus aureus DNA gyrase assessed as double-strand break at 100 to 200 uM using relaxed pBR322 as substrate by ethidium bromide-based gel electrophoresis; assay type: protein-complex assay; conditions: dose microM 100-200; outline: as §2
[17] = target: T1, DNA gyrase (Staphylococcus aureus); test: Inhibition of Staphylococcus aureus DNA gyrase assessed as single-strand break at 100 to 200 uM using relaxed pBR322 as substrate by ethidium bromide-based gel electrophoresis; assay type: protein-complex assay; conditions: dose microM 100-200; outline: as §2

Structure (SMILES): COc1ccc2nccc(CC[C@H]3OC[C@H](NC(=O)c4ccc(C(C)(C)C)cc4)CO3)c2c1
- INH [1]: 8.8 µM
- IC50 [2]: > 200000 nM
- MIC [3]: 1 µg/mL (≈ 2.23 µM)
- inhibition [4]: Active
- MIC [5]: 2 µg/mL (≈ 4.46 µM)
- MIC [6]: 0.25 µg/mL (≈ 0.557 µM)
- INH [7]: 5.2 µM
- IC50 [8]: 1300 nM
- inhibition [9]: inactive
- inhibition (INH) [10]: Not Active
- INH [11]: 8.4 µM
- MIC [12]: 1 µg/mL (≈ 2.23 µM)

Structure (SMILES): COc1ccc2nccc(CC[C@H]3OC[C@H](NC(=O)c4ccc5c(n4)NC(=O)CO5)CO3)c2c1
- INH [1]: >200 µM
- IC50 [2]: 190 nM
- MIC [3]: 0.125 µg/mL (≈ 0.269 µM)
- MIC [5]: > 64 µg/mL
- MIC [6]: 0.125 µg/mL (≈ 0.269 µM)
- INH [7]: > 12 µM
- IC50 [8]: 40 nM
- INH [11]: >200 µM
- MIC [12]: 0.125 µg/mL (≈ 0.269 µM)

Structure (SMILES): COc1ccc2nccc(CC[C@H]3OC[C@H](NC(=O)C4COc5ccccc5C4)CO3)c2c1 (stereo not given in full)
- MIC [3]: > 64 µg/mL
- MIC [5]: > 64 µg/mL
- MIC [6]: > 64 µg/mL
- MIC [12]: > 64 µg/mL

Structure (SMILES): COc1ccc2nccc(CC[C@H]3OC[C@H](NC(=O)c4ccccn4)CO3)c2c1
- MIC [3]: > 256 µg/mL
- MIC [5]: > 256 µg/mL
- MIC [6]: > 256 µg/mL
- MIC [12]: > 256 µg/mL

Structure (SMILES): COc1ccc2nccc(CC[C@H]3OC[C@H](NC(=O)c4ccc(C)cc4)CO3)c2c1
- INH [1]: 17 µM
- IC50 [13]: Not Active
- MIC [3]: 2 µg/mL (≈ 4.92 µM)
- inhibition [4]: Active
- MIC [5]: > 32 µg/mL
- MIC [6]: 1 µg/mL (≈ 2.46 µM)
- INH [7]: > 30 µM
- IC50 [8]: 410 nM
- inhibition [9]: inactive
- inhibition (INH) [10]: Not Active
- INH [11]: 18 µM
- MIC [12]: 1 µg/mL (≈ 2.46 µM)

Structure (SMILES): COc1ccc2nccc(CC[C@H]3OC[C@H](NC(=O)[C@H]4CC[C@@H](N)CC4)CO3)c2c1
- MIC [3]: > 64 µg/mL
- MIC [5]: > 64 µg/mL
- MIC [6]: > 64 µg/mL
- MIC [12]: > 64 µg/mL

Structure (SMILES): COc1ccc2nccc(CC[C@H]3OC[C@H](NC(=O)c4ccccc4Cl)CO3)c2c1
- MIC [3]: > 256 µg/mL
- MIC [5]: > 256 µg/mL
- MIC [6]: 256 µg/mL (≈ 600 µM)
- MIC [12]: > 256 µg/mL

Structure (SMILES): COc1ccc2nccc(CC[C@H]3OC[C@H](NC(=O)[C@H]4CC[C@H](C)CC4)CO3)c2c1
- MIC [3]: 8 µg/mL (≈ 19.4 µM)
- MIC [5]: > 32 µg/mL
- MIC [6]: 4 µg/mL (≈ 9.7 µM)
- MIC [12]: 8 µg/mL (≈ 19.4 µM)

Structure (SMILES): COc1ccc2nccc(CC[C@H]3OC[C@H](NC(=O)c4ccc5c(c4)OCCO5)CO3)c2c1
- IC50 [2]: > 200000 nM
- MIC [3]: 0.5 µg/mL (≈ 1.11 µM)
- inhibition [4]: Active
- MIC [5]: > 32 µg/mL
- MIC [6]: 1 µg/mL (≈ 2.22 µM)
- IC50 [7]: > 100000 nM
- inhibition [14]: inactive
- inhibition [15]: Dose-dependent effect
- IC50 [8]: 3700 nM
- inhibition [9]: inactive
- MIC [12]: 1 µg/mL (≈ 2.22 µM)

Structure (SMILES): COc1ccc2nccc(CC[C@H]3OC[C@H](NC(=O)C4COc5ccccc5O4)CO3)c2c1 (stereo not given in full)
- MIC [3]: > 64 µg/mL
- MIC [5]: > 64 µg/mL
- MIC [6]: > 64 µg/mL
- MIC [12]: > 64 µg/mL

- inhibition [16]: inactive
- inhibition [17]: Active
Structure (SMILES): O=c1ccc2ncc(=O)n3c2n1C[C@H]3CN1CCC(NCc2cc3c(cn2)OCCC3)CC1

Structure (SMILES): COc1ccc2nccc(CC[C@H]3OC[C@H](NC(=O)C4CCNCC4)CO3)c2c1
- MIC [3]: > 64 µg/mL
- MIC [5]: > 64 µg/mL
- MIC [6]: > 64 µg/mL
- MIC [12]: > 64 µg/mL

Structure (SMILES): COc1ccc2nccc(CC[C@H]3OC[C@H](NC(=O)C4CCCCC4)CO3)c2c1
- MIC [3]: 8 µg/mL (≈ 20.1 µM)
- MIC [5]: 32 µg/mL (≈ 80.3 µM)
- MIC [6]: 8 µg/mL (≈ 20.1 µM)
- MIC [12]: 8 µg/mL (≈ 20.1 µM)

Structure (SMILES): COc1ccc2nccc(CC[C@H]3OC[C@H](NC(=O)C4(C)CCCCC4)CO3)c2c1
- MIC [3]: > 64 µg/mL
- MIC [5]: > 64 µg/mL
- MIC [6]: > 64 µg/mL
- MIC [12]: > 64 µg/mL

Structure (SMILES): COc1ccc2nccc(CC[C@H]3OC[C@H](NC(=O)c4ccc(Cl)cc4)CO3)c2c1
- INH [1]: 11 µM
- IC50 [13]: Not Active
- MIC [3]: 2 µg/mL (≈ 4.68 µM)
- inhibition [4]: Active
- MIC [5]: > 32 µg/mL
- MIC [6]: 1 µg/mL (≈ 2.34 µM)
- INH [7]: 11 µM
- IC50 [8]: 610 nM
- inhibition [9]: inactive
- inhibition (INH) [10]: Not Active
- INH [11]: 10 µM
- MIC [12]: 1 µg/mL (≈ 2.34 µM)

Structure (SMILES): COc1ccc2nccc(CC[C@H]3OC[C@H](NC(=O)c4ccc(OC(F)(F)F)cc4)CO3)c2c1
- INH [1]: 9 µM
- IC50 [13]: Not Active
- MIC [3]: 2 µg/mL (≈ 4.2 µM)
- inhibition [4]: Active
- MIC [5]: > 32 µg/mL
- MIC [6]: 0.5 µg/mL (≈ 1.05 µM)
- INH [7]: > 10 µM
- IC50 [8]: 1400 nM
- inhibition [9]: inactive
- inhibition (INH) [10]: Not Active
- INH [11]: 11 µM
- MIC [12]: 1 µg/mL (≈ 2.1 µM)

Structure (SMILES): COc1ccc2nccc(CC[C@H]3OC[C@H](NC(=O)c4ccc5c(n4)NC(=O)CS5)CO3)c2c1
- INH [1]: >200 µM
- IC50 [2]: 300 nM
- MIC [3]: 0.03 µg/mL (≈ 0.0624 µM)
- MIC [5]: > 64 µg/mL
- MIC [6]: 0.06 µg/mL (≈ 0.125 µM)
- INH [7]: > 3 µM
- IC50 [8]: 170 nM
- INH [11]: >200 µM
- MIC [12]: 0.03 µg/mL (≈ 0.0624 µM)
